Bioassay records deposited in PubChem BioAssay by The Scripps Research Institute Molecular Screening Center.
GalR3 antag: antagonists of human GalR3; HEK293 GalR3-CNG cAMP membrane potential fluorescence; galR3 body fused to GalR1 C-terminus; inhibition, % at 3 µM; 360,000 tested, 0.44% active;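 active = inhibition above the screen-wide average plus 3 SD, cut at about 13% in these data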;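 also: forskolin and galanin both at EC90 stimulate the cells; cAMP rise reported by CNG channel membrane potential dye signal; 0% = forskolin plus galanin with DMSO and 100% = forskolin alone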
Target sequence (O60755 1-299 limits assumed): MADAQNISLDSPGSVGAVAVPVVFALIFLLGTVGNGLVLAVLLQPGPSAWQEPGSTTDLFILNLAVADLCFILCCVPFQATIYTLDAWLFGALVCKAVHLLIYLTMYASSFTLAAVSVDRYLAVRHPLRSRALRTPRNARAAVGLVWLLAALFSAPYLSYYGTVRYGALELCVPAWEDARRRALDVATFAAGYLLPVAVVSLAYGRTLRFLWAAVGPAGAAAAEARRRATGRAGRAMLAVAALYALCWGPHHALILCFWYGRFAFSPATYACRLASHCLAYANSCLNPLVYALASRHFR
GPR7 antag: human neuropeptides B/W receptor 1 antagonism | inhibition, % at 4.4 µM | AID 1861 | GPR7-expressing cells, fluorescence antagonist assay | P48145 | 290,000 tested, 1.1% active; in the data active = inhibition above about 16%, passing the limit was not always enough;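 also: cells stimulated with the agonist NPW; 0% = agonist with vehicle and 100% = vehicle without agonist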
Target sequence (P48145 whole entry, looked up): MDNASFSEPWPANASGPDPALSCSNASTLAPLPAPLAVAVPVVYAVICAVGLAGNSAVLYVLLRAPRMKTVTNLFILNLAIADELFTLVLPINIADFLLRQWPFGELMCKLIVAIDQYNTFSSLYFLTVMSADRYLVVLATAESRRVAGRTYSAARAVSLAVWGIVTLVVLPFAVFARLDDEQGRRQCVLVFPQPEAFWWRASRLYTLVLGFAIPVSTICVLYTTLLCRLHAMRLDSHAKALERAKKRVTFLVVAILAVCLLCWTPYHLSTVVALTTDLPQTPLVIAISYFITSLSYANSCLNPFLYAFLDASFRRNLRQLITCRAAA
OX1R antag-1: blocks the human orexin 1 receptor; O43613; OX1R-expressing cells, FRET antagonist read-out; inhibition, % at 6.6 µM; 330,000 tested, 1.8% active; in the data active = inhibition mostly above about 38%, no sharp cut-off; inactive = mostly below about 40%;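 also: 0% = agonist challenge alone and 100% = reference antagonist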
CHO parental Ca: signal in parental CHO cells, OX1R antagonist counter-screen; parental CHO-K1, ATP-induced calcium, Fluo-8 fluorescence; inhibition, % at 5.6 µM; 330,000 tested, 0.63% active; AID 463079;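 active = inhibition above that plate's mean sample inhibition plus 3 SD, cut at about 26% in these data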;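 also: 0% = ATP-challenged DMSO wells and 100% = DMSO wells without ATP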
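Material: Parental CHO cells | Reagent: ATP | Compound dosing: Single nominal dose of 5.6 µM per compound | Detection: Intracellular calcium via Fluo-8 no-wash fluorescent dye | Read-out: % inhibition of ATP-induced calcium mobilization | Benchmarks: Low control ATP plus DMSO, high control DMSO only | Replicates: Singlicate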
OX1R antag-2: human HCRTR1 antagonism; O43613; CHO/OX1R cells, Fluo-8 calcium fluorescence, orexin A; inhibition, % at 5 µM; 330,000 tested, 0.43% active; AID 434989;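 active = inhibition above its plate's threshold, mean inhibition of all tested compounds on the plate plus 3 SD, cut at about 37% in these data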;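 also: 0% = orexin A challenge wells and 100% = SB-334867-A antagonist wells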
GPR7 antag cf: human GPR7 antagonism, confirmation assay | 2,400 tested, 52% active | inhibition, % at 4.4 µM | GPR7-expressing cells, calcium fluorescence antagonist mode | AID 1952 | shares compounds with GPR7 antag; in the data active = inhibition above about 24%;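 also: stimulated with the GPR7 agonist NPW; 0% = agonist plus vehicle and 100% = vehicle alone without agonist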
MCHR1 antag: MCHR1 (human) antagonism in GPR7 counter-screen. shares compounds with GPR7 antag. MCHR1-expressing cells, fluorescence antagonist assay. inhibition, % at 4.4 µM. 2,400 tested, 62% active; in the data active = inhibition above about 22%;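 also: 0% = vehicle with agonist and 100% = vehicle without agonist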
* marks the source's active call; other numbers are inactive results; ! = repeats disagree. Shown are actives, neighbours in structure and some others; about 3.1% of the full set was active somewhere.

`CN(C)CCCN(C(=O)c1cc(-c2cccs2)nc2ccccc12)c1nc2ccc(F)cc2s1` gave GalR3 antag -5.1, GPR7 antag 30.0*, OX1R antag-1 14.3, CHO parental Ca 13.8, OX1R antag-2 15.1, GPR7 antag cf 58.2* and MCHR1 antag 57.9*.
Screening CCc1ccc(CNC(=O)CCC(=O)N2Cc3cccc(OC)c3Oc3ncccc32)cc1 returned GalR3 antag -2.8, GPR7 antag 23.4*, OX1R antag-1 18.3, CHO parental Ca -25.3, OX1R antag-2 -53.0, GPR7 antag cf 3.1 and MCHR1 antag -5.4.
For Cc1cc(N2CCN(C(C(=O)NC3CCCC3)c3ccc(F)cc3)CC2)c2ccccc2n1 (stereo not drawn) the results were GalR3 antag -7.3.
For Nc1c(C(=O)c2ccccc2)sc(Nc2ccccc2)c1S(=O)(=O)c1ccccc1 the results were GalR3 antag -2.6, GPR7 antag 21.7*, OX1R antag-1 26.4, CHO parental Ca -9.1, OX1R antag-2 -18.9, GPR7 antag cf -27.1 and MCHR1 antag -23.0.
`Cc1cc(C(=O)N/N=C/c2c3ccccc3cc3ccccc23)n[nH]1` gave GalR3 antag -2.3, GPR7 antag -3.6, OX1R antag-1 15.2, CHO parental Ca -9.6 and OX1R antag-2 -15.6.
`CC(C)C[C@H]1CN=C(Nc2ccccc2)N1CCCCc1ccccc1` gave GalR3 antag -8.0, GPR7 antag 39.2*, OX1R antag-1 5.0, CHO parental Ca -15.2, OX1R antag-2 -13.0, GPR7 antag cf 38.5* and MCHR1 antag 26.9*.
Screening CCOC(=O)N1CCN(C(=O)c2ccc(CSc3ccc(Cl)cc3)cc2)CC1 returned GalR3 antag -4.3, GPR7 antag 24.6*, GPR7 antag cf 21.7 and MCHR1 antag 49.2*.
Screening O=[N+]([O-])c1ccc(N2CCN(c3ccc(F)cc3)CC2)cc1 returned GalR3 antag -9.6, GPR7 antag 43.9*, OX1R antag-1 4.6, CHO parental Ca 17.6, OX1R antag-2 9.7, GPR7 antag cf 22.9 and MCHR1 antag 37.2*.
COC(=O)c1ccc(-c2ccc(/C=N/NC(=O)CC3(C)OCCCO3)o2)cc1 was read as GalR3 antag -8.2, GPR7 antag 23.9*, OX1R antag-1 16.6, CHO parental Ca -15.7, OX1R antag-2 -17.8, GPR7 antag cf 0.1 and MCHR1 antag 11.5.
Screening O=C(CCN1C(=O)c2ccccc2C1=O)Nc1ccc2c(c1)OCCO2 returned GalR3 antag -7.0, GPR7 antag 23.0*, OX1R antag-1 8.5, CHO parental Ca -11.7, OX1R antag-2 -21.2, GPR7 antag cf 0.2 and MCHR1 antag -1.4.
For Cc1ccc(CSCCNC(=O)CSCc2ccc([N+](=O)[O-])cc2)cc1 the results were GalR3 antag -4.1, GPR7 antag 26.7*, OX1R antag-1 7.4, CHO parental Ca -17.2, OX1R antag-2 -18.2, GPR7 antag cf 49.0* and MCHR1 antag 44.8*.
Screening CN(C)C(=O)N1CCN(C(=O)[C@H]2O[C@@H](n3ccc(N)nc3=O)[C@H](O)[C@@H]2O)CC1 returned GalR3 antag 5.1.
O=C1NC(=O)C2C3C=CC(C12)C1C(=O)NC(=O)C31 (stereo not drawn) was read as GalR3 antag -4.1.
CCc1ccc(C2CC(c3ccc(C)cc3)Nc3nc(N)nn32)cc1 (stereo not drawn) was read as GalR3 antag -1.0, GPR7 antag 7.1, OX1R antag-1 18.7, CHO parental Ca -7.6 and OX1R antag-2 -21.8.
`C=CCn1c(SCc2c(C)noc2C)nc2ccccc2c1=O` gave GalR3 antag -7.0, GPR7 antag 25.6*, OX1R antag-1 11.4, CHO parental Ca -13.1, OX1R antag-2 -40.2, GPR7 antag cf 23.0 and MCHR1 antag 24.1*.
`O=C(NC1CCCCC1)C(c1ccccc1)N(Cc1ccco1)C(=O)Cn1cnc2ccccc21` (stereo not drawn) gave GalR3 antag -6.0, GPR7 antag 22.4*, GPR7 antag cf 17.1 and MCHR1 antag 14.1.
`O=C(c1ccccn1)N(Cc1ccco1)C1(C(=O)NC2CCCC2)CCCCC1` gave GalR3 antag -4.5, GPR7 antag 36.6*, OX1R antag-1 16.8, CHO parental Ca -11.1, OX1R antag-2 -16.0, GPR7 antag cf 28.4* and MCHR1 antag 20.7.
Screening O=C(Nc1ccc(N2CCN(C(=O)c3ccccc3)CC2)cc1)c1ccc(Br)o1 returned GalR3 antag -4.9, GPR7 antag 38.2*, OX1R antag-1 22.8, CHO parental Ca -16.2, OX1R antag-2 -21.6, GPR7 antag cf 38.9* and MCHR1 antag 32.4*.
O=C(NCc1ccccc1)c1cc(C2CCCCN2S(=O)(=O)c2cccs2)on1 (stereo not drawn) was read as GalR3 antag 2.3.
For CC(=NNc1cc(C)c2cc(C)ccc2n1)c1ccccn1 the results were GalR3 antag -8.9.
`CC(=O)NCCn1c(SCc2cc(F)ccc2F)nc2ccccc2c1=O` gave GalR3 antag -4.1, GPR7 antag 32.6*, OX1R antag-1 19.4, CHO parental Ca -9.3, OX1R antag-2 -11.8, GPR7 antag cf -5.0 and MCHR1 antag -2.8.
`COc1ccc2nc(NN=Cc3cccc(C)n3)cc(C)c2c1` gave GalR3 antag -1.1.
`NC(N)=NS(=O)(=O)c1ccc(NC(=S)NC(=O)Cc2ccc(Cl)cc2)cc1` gave GalR3 antag -9.5, OX1R antag-1 14.1, CHO parental Ca 2.9, OX1R antag-2 16.9 and MCHR1 antag 4.7.
O=C(Nc1cccnc1)c1cc(-c2ccccc2O)on1 was read as GalR3 antag -4.0, GPR7 antag 38.5*, OX1R antag-1 7.0, CHO parental Ca -5.3, OX1R antag-2 -7.8, GPR7 antag cf 40.4* and MCHR1 antag 43.3*.
For Cc1ccc2c(c1)-c1nc3ccccc3cc1C2=NC1CCCCC1 the results were GalR3 antag -5.4, GPR7 antag -5.4, OX1R antag-1 52.3, CHO parental Ca -7.1 and OX1R antag-2 -2.2.
For Cc1cccc(C2=CC(=O)CC(C)(C)C2=O)c1 the results were GalR3 antag 0.3.
